Screening results (PubChem)
MEKK2 mut-MEK5 – signal of MEK5 binding to mutant human MEKK2 PB1 domain. bead flow cytometry, Alexa488-MEK5 binding to MEKK2 mutant. percent response, % at 10 µM. 290,000 tested, 0.35% active. AID 1530; in the data active = percent response above about 24%, passing the limit was not always enough
MEKK2 WT-MEK5 – raises or lowers MEK5 binding to wildtype human MEKK2 PB1 domain. Q9Y2U5. bead flow cytometry, Alexa488-MEK5 binding to MEKK2 WT; actives lie on both sides. binding response (% of control), % at 10 µM. 290,000 tested, 1.1% active. AID 1531; in the data active = binding response below about 67% or above about 130%
MEKK3 PB1 HTS – MEKK3-MEK5 PB1 interaction, increase or decrease; bead-based flow cytometry, Alexa488-MEK5 binding to MEKK3; actives lie on both sides; 0 = blocked by unlabeled MEK5, 100 = vehicle; binding response (% of control), % at 10 µM; 290,000 tested, 1.4% active; AID 1529;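 active = binding response more than 3 SD above or below the average of its plate-row segment, actives on both sides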;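 also: Alexa488 bead fluorescence after subtracting the streptavidin-only scavenger bead signal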
ATG4B inhibitor – ATG4B (human) cysteine protease inhibition. inhibition, % at 8.33 µM. 340,000 tested, 0.51% active. Q9Y4P1. ATG4B cleavage of LC3-PLA2, NBD-HPC fluorescence, 1 h; in the data active = inhibition above about 40%
Beta2AR agonist – agonists of human beta-2 adrenergic receptor inducing internalization; Am2.2-beta2AR cells, FAP receptor internalization, flow cytometry; response, % (test concentration not listed); 340,000 tested, 0.43% active;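 active = response above a set limit, near 3 SD of response in nonfluorescent compounds, cut at about 42% in these data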
Target sequence (P07550 whole entry, looked up): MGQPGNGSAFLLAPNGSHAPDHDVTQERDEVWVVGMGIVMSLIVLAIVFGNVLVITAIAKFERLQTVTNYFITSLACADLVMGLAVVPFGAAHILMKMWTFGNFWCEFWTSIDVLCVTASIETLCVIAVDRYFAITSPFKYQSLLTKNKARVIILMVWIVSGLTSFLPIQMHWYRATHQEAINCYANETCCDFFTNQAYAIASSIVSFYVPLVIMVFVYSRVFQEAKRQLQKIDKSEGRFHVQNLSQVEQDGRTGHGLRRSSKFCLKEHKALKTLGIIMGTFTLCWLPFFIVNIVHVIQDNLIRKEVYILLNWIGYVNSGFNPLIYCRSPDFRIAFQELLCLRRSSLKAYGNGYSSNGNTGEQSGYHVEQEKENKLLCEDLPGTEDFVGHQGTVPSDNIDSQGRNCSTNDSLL
Dynein transport – dynein cargo transport inhibition | 3617.4 mouse cells, GR-EGFP nuclear translocation imaging; test concentration mostly 20 µM; stimulated with dexamethasone, 1 µM; hits give low values | z-score, hits read low | 220,000 tested, 0.47% active | AID 1381;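 active = plate z-score of nuclear minus cytoplasmic receptor signal below a set negative limit, without overly bright fluorescence or cell loss, cut at about -3.5 in these data, passing the limit was not always enough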;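 also: z-score of nuclear minus cytoplasmic ring GR-EGFP intensity difference per well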
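medium = tetracycline-free induction medium containing charcoal-stripped FBS | probe or stimulus = dexamethasone, 1.0 µM final | timing = 48 h induction, then 1 h compound, then 30 min agonist, 37 °C | detection = automated 10x imaging of fixed Hoechst-stained cells | read-out basis = nuclear versus cytoplasmic GR-EGFP signal, averaged per well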
MEKK2wt confirm – raises or lowers MEK5 binding to wildtype human MEKK2, retest | 5,900 tested, 2.4% active | binding response (% of control), % at 10 µM | AID 1892 | shares compounds with MEKK3 PB1 HTS | bead flow cytometry, Alexa488-MEK5 binding to MEKK2 WT; actives lie on both sides; in the data active = binding response below about 16% or above about 210%; inactive = in between
MEKK2mut confirm – signal of MEK5 binding to mutant human MEKK2, retest | shares compounds with MEKK3 PB1 HTS | bead flow cytometry, Alexa488-MEK5 binding to MEKK2 mutant | percent response, % at 10 µM | 5,900 tested, 2% active; in the data active = percent response mostly above about 71%, no sharp cut-off; inactive = mostly below about 38%;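 also: higher means compound restores mutant binding toward wildtype level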
MEKK3-MEK5 inh – confirmation of inhibitors of MEK5 binding to human MEKK3. shares compounds with MEKK3 PB1 HTS. binding response (% of control), % at 10 µM. bead flow cytometry, Alexa488-MEK5 binding to MEKK3; hits give low values. 5,900 tested, 1.8% active. AID 1894;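 active = binding response below 72% of control, or above a set upper limit, though filed actives all read lower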;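 also: 100% = DMSO only wells and 0% = binding blocked by excess unlabeled MEK5; lower values mean stronger disruption of MEK5 binding to MEKK3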
An asterisk follows results filed as active; . = no result shown; [ ] = dose if it differs, or a comment. This is a sample that favours compounds with a hit; in the whole collection about 2.9% have one here.

SMILES	MEKK2 mut-MEK5	MEKK2 WT-MEK5	MEKK3 PB1 HTS	ATG4B inhibitor	Beta2AR agonist	Dynein transport	MEKK2wt confirm	MEKK2mut confirm	MEKK3-MEK5 inh
N#Cc1ccc(NC(=O)CNc2cc(S(=O)(=O)N3CCOCC3)ccc2NCC2CCCO2)cc1 (stereo unspecified)	-18.0	7.0*[inhibitor]	5.0*[inhibitor]	-5.1	4.1	-0.219	104.0	2.0	107.0
N#C[C@H]1[C@H](c2ccccc2)[C@](C#N)(C(=O)c2ccccc2)[C@@H]2C=Cc3ccccc3N21	.	.	.	.	.	-1.84	.	.	.
COCCCNCCCCSc1ccc(Cl)cc1	-1.0	93.0	52.0*[inhibitor]	-0.7	1.4	-0.136	104.0	4.0	101.0
Cc1c(NC(=O)C2CC(c3ccc(F)cc3)=NO2)c(=O)n(-c2ccccc2)n1C (stereo unspecified)	-38.0	17.0*[inhibitor]	9.0*[inhibitor]	-6.6	4.6	0.44	104.0	7.0	102.0
CCN1C(c2ccccc2)=C(c2ccccc2)S/C1=C/C=C1\SC(=S)N(C)C1=O	-15.0	-7.0*	37.0*[inhibitor]	-6.8	5.3	-1.08	29.0	-20.0	51.0*
CCOC(=O)COc1ccc(/C=C2/C(=O)NN(c3ccc(F)cc3)C2=O)cc1OC	15.0	167.0*	116.0	-0.9	35.8	.	98.0	-1.0	101.0
O=c1cc(O)c2sc3nc(-c4ccccc4)cc(C(F)(F)F)c3c2[nH]1	0.0	95.0	8.0*[inhibitor]	-2.9	-5.9	-1.11	101.0	4.0	104.0
OC(CN1CCCCC1)Cn1c2ccc(Cl)cc2c2cc(Cl)ccc21 (stereo unspecified)	48.0*	203.0*	106.0	2.2	30.3	.	202.0	63.0	112.0
CCc1nnc(NC(=O)C2CC(=O)N(Cc3ccccc3)C2)s1 (stereo unspecified)	-3.0	102.0	103.0	1.4	1.5	-0.0152	.	.	.
O=C(CN1CCC(O)(c2cccc(F)c2)CC1)NCCc1c[nH]c2ccccc12	46.0	178.0*	124.0	-9.2	16.7	-0.624	129.0	22.0	108.0
CC1(C)C(=O)OC(c2cccn2-c2ccc([N+](=O)[O-])cc2)C2(CCCCC2)C1=O (stereo unspecified)	-1.0	98.0	89.0	3.8	2.3	-0.804	.	.	.
Cc1cc(C)c2nc(NNC(=O)c3ccc(S(=O)(=O)N4CCCC(C)C4)cc3)sc2c1 (stereo unspecified)	-4.0	98.0	105.0	-0.4	12.3	-0.65	.	.	.
C/C(=N\NC(=O)CNC(=O)C(c1ccccc1)c1ccccc1)c1ccc(C(C)(C)C)cc1	1.0	108.0	162.0*	-7.0	-2.1	0.269	106.0	-1.0	98.0
Cc1cccc(C(=O)N(Cc2nc3ccccc3c(=O)[nH]2)C2CCCCC2)c1	-1.0	94.0	74.0*[inhibitor]	-4.0	2.1	-0.389	100.0	9.0	102.0
Cc1cc2ccccc2n1CCNC(=O)C(C)(C)C	5.0	95.0	105.0	-20.4	-2.0	1.92	.	.	.
COc1ccccc1CCNC(=O)CSc1nnc2ccc(-c3ccncc3)nn12	11.0	118.0	133.0*	4.4	-3.1	-0.456	97.0	5.0	102.0
COC(=O)C(C)N(C#N)c1nc(NC(C)C)nc(SC)n1 (stereo unspecified)	10.0	105.0	104.0	5.1	5.5	-1.21	.	.	.
Cc1ccc(C(=O)NCc2cccnc2)cc1S(=O)(=O)N1CCCCCC1	6.0	104.0	101.0	-0.4	-0.9	.	.	.	.
C[C@H](NC(=O)c1ccccc1)C(=O)N1CCC2(CC1)NCCc1[nH]cnc12	0.0	104.0	103.0	-2.1	-4.0	.	.	.	.
COc1ccc(CNCCC(c2ccccc2)c2ccc(OC(C)C)cc2)cc1OC (stereo unspecified)	22.0	151.0*	106.0	3.5	34.6	.	147.0	34.0	110.0
CCN1C(c2ccccc2)=C(c2ccccc2)S/C1=C\C=C1/SC(=S)N(C)C1=O	-22.0	-8.0*	33.0*[inhibitor]	0.0	-15.3	0.0715	46.0	-44.0	70.0*
COC(=O)C1=C(C(=O)OC)[C@@H]2N(C)c3ccccc3[C@@]23C[C@@H](CO)N(C(=O)C2CCC2)C3=N1	5.0	104.0	108.0	6.3	3.2	.	.	.	.
